# From PubChem BioAssay
# The source made the active and inactive calls. Cut-off read from the data, not from the text of the source, unless noted: active = inhibition above about 30%; inactive = the rest.
# Legend:
# [1] = Her2 expression decrease, cell viability multiplex – SKBR3 breast tumor cells, AlphaScreen, ATP viability, primary screen (AID 461;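 active = Her2 level under about 52% in both replicate screens, with viability over 70% of control, limit read from the data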;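 for Her2 level: lower value means less Her2 protein in the cells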;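 for viability: percent of carrier control wells set as 100% viability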); conditions: SKBR3 Her2 protein level, 18-24 h, measured here: SKBR3 viability, ATP luminescence, at 10 µM
# [2] = target: Receptor tyrosine-protein kinase erbB-2 (Homo sapiens) (UniProt P04626); assay: as above; conditions: 18-24 h, at 10 µM, stronger effect = lower value
# [3] = reduced viability of SK-BR-3 breast cancer cells – cell-based, 24 h, human, pilot screen (AID 572;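 active = viability at or below 10% of carrier control in both of two separate runs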;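 note: compound exposure lasted between 18 and 24 h rather than exactly 24 h; 100% = carrier-treated control wells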); conditions: SK-BR-3 viability, CellTiter-Glo luminescence, at 10 µM, stronger effect = lower value
# [4] = HUVEC growth inhibition – cell-based, human, primary screen (AID 575;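 active = viability at or below 30% in both replicate assays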;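 note: 100% = median of untreated cell wells with 0.1% DMSO on each plate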); conditions: HUVEC proliferation, CellTiter-Glo luminescence, 72 h; at 10 µM; stronger effect = lower value
# Method in brief: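 Assay system: Primary human umbilical vein endothelial cells | Quantity: 1250 cells per well | Medium: Supplemented EBM, 2% fetal bovine serum | Detection: CellTiter-Glo luminescence measuring cellular ATP | Read-out: % viability vs DMSO wells | Plate: Collagen-coated 384-well format | Times: 72 h exposure, 37 °C, 5% CO2, 30 min RT equilibration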
# [5] = H69AR cell proliferation blockers – human, duplicate replicates, primary screen (AID 580;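 active = viability at or under a set limit in both replicates, limit being median viability minus 3 SD, cut at about 48% in these data, passing the limit was not always enough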;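 note: 100% = mean luminescence of untreated wells and 0% = no signal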); conditions: H69AR lung tumor cells viability, ATP luminescence, 72 h; at 10 µM; stronger effect = lower value
# [6] = MRP1 drug-resistance reversers in H69AR cells – cell-based, doxorubicin co-treatment, pilot screen (AID 601;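 active = viability loss from added drug above about 55%, and viability with drug at most 40%, in both replicates, limit read from the data, passing the limit was not always enough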); conditions: CellTiter-Glo, 72 h, at 10 µM; for differential viability (reversal): stronger effect = higher value
# [7] = yeast transport mutant growth inhibition pilot in 384-well plates, post-Golgi transport modulator project (AID 636; in the data active = inhibition above about 31%); conditions: absorbance 615 nm, about 18 h, stronger effect = higher value
# [8] = growth suppression of yeast trafficking mutant, preliminary HTS, modulators of trafficking downstream of Golgi apparatus project, 1536-format plate, OD 615 nm (AID 637); conditions: yeast transport mutant growth, absorbance 615 nm, 18 h; stronger effect = higher value
# [9] = H69AR cells + 2 uM doxorubicin, measured here: viability with 2 uM doxorubicin, stronger effect = lower value
# [10] = H69AR cells, compound alone cytotoxicity
# Sequence of Receptor tyrosine-protein kinase erbB-2 (Homo sapiens) (P04626 whole entry, looked up): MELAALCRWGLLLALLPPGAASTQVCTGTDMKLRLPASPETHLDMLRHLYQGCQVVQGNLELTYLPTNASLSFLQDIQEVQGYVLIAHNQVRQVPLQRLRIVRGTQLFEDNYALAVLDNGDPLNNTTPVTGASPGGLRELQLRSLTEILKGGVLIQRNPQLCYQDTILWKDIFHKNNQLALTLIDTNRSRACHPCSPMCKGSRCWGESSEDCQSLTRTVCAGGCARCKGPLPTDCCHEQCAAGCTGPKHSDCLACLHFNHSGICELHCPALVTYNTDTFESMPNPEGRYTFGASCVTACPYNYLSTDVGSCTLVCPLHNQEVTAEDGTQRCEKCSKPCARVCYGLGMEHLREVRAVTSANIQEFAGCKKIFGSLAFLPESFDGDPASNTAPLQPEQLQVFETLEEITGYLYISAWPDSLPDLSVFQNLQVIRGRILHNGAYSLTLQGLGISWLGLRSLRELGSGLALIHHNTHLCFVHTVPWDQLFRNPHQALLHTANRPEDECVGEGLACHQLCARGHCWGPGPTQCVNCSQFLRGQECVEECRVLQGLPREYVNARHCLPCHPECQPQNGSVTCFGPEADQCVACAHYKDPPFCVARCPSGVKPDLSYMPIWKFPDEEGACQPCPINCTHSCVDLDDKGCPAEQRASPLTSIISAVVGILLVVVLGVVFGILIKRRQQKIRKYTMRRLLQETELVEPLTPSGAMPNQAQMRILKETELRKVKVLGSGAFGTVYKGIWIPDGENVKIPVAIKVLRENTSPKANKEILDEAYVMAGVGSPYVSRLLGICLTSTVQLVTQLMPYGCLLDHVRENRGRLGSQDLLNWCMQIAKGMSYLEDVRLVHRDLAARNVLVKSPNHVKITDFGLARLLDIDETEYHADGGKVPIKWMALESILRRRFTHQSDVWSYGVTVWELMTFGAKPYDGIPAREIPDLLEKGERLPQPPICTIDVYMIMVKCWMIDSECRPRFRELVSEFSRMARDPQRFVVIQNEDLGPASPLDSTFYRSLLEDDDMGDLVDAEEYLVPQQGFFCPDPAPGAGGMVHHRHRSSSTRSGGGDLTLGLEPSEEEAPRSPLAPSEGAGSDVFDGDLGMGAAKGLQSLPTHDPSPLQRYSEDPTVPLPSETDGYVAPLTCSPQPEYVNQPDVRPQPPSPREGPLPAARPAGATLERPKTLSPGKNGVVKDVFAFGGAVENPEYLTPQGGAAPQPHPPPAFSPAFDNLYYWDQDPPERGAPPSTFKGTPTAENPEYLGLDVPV
smiles,measurement,setting,value
COc1ccccc1NC(=O)C1CC(=O)N(c2ccc(F)cc2)C1 (stereo not given),viability,[1],99%
same,Her2 level,[2],144% (inactive)
same,viability,[3],99% (inactive)
same,viability,[4],109% (inactive)
same,viability,[5],97.3% (inactive)
same,differential viability (reversal),[6]; H69AR cells + 2 uM doxorubicin,8.91% (inactive)
same,viability,[6]; [9],88.4%
same,viability,[6]; [10],97.3%
same,inhibition,[7],0.53% (inactive)
same,inhibition,[8],19.2% (inactive)
CC(=O)N1CCN=C1SCc1ccc(Br)cc1,viability,[1],93%
same,Her2 level,[2],97.5% (inactive)
same,viability,[3],93% (inactive)
same,viability,[4],71.9% (inactive)
same,viability,[5],87% (inactive)
same,differential viability (reversal),[6]; H69AR cells + 2 uM doxorubicin,3.28% (inactive)
same,viability,[6]; [9],83.7%
same,viability,[6]; [10],87%
same,inhibition,[7],-1.03% (inactive)
same,inhibition,[8],9% (inactive)
CCOCCCNS(=O)(=O)c1ccc2c(c1)oc(=O)n2CC(=O)OCC,viability,[1],107%
same,Her2 level,[2],98.5% (inactive)
same,viability,[3],107% (inactive)
same,viability,[4],104% (inactive)
same,viability,[5],94.3% (inactive)
same,differential viability (reversal),[6]; H69AR cells + 2 uM doxorubicin,-8.29% (inactive)
same,viability,[6]; [9],103%
same,viability,[6]; [10],94.3%
same,inhibition,[7],-4.74% (inactive)
same,inhibition,[8],-1.27% (inactive)
C=Cn1nc(C)c2ccccc2c1=O,viability,[1],112%
same,Her2 level,[2],117% (inactive)
same,viability,[3],112% (inactive)
same,viability,[4],105% (inactive)
same,viability,[5],90.1% (inactive)
same,differential viability (reversal),[6]; H69AR cells + 2 uM doxorubicin,4.88% (inactive)
same,viability,[6]; [9],85.2%
same,viability,[6]; [10],90.1%
same,inhibition,[7],-3.33% (inactive)
same,inhibition,[8],-7.83% (inactive)
CC1(C)NC(=O)N(CC(O)CN(Cc2ccccc2)Cc2ccccc2)C1=O (stereo not given),viability,[1],78%
same,Her2 level,[2],78.5% (inactive)
same,viability,[3],78% (inactive)
same,viability,[4],108% (inactive)
same,viability,[5],92.6% (inactive)
same,differential viability (reversal),[6]; H69AR cells + 2 uM doxorubicin,13.7% (inactive)
same,viability,[6]; [9],78.9%
same,viability,[6]; [10],92.6%
same,inhibition,[7],-4.59% (inactive)
same,inhibition,[8],-10.2% (inactive)
CN(C)C(=O)CSc1nnc([C@H](Cc2c[nH]c3ccccc23)NC(=O)OC(C)(C)C)o1,viability,[1],104%
same,Her2 level,[2],96.5% (inactive)
same,viability,[3],104% (inactive)
same,viability,[4],94.9% (inactive)
same,viability,[5],94.6% (inactive)
same,differential viability (reversal),[6]; H69AR cells + 2 uM doxorubicin,0.01% (inactive)
same,viability,[6]; [9],94.6%
same,viability,[6]; [10],94.6%
same,inhibition,[7],-3.68% (inactive)
same,inhibition,[8],5.57% (inactive)
Nc1nc(-n2cnnc2)nn1-c1ccccc1,viability,[1],92%
same,Her2 level,[2],116% (inactive)
same,viability,[3],92% (inactive)
same,viability,[4],85.6% (inactive)
same,viability,[5],101% (inactive)
same,differential viability (reversal),[6]; H69AR cells + 2 uM doxorubicin,11.4% (inactive)
same,viability,[6]; [9],89.9%
same,viability,[6]; [10],101%
same,inhibition,[7],0.13% (inactive)
same,inhibition,[8],-8.5% (inactive)
CCOc1ccc2nc(SCc3ccc(C(=O)OC)o3)[nH]c2c1,viability,[1],77%
same,Her2 level,[2],87.5% (inactive)
same,viability,[3],77% (inactive)
same,viability,[4],89.5% (inactive)
same,viability,[5],109% (inactive)
same,differential viability (reversal),[6]; H69AR cells + 2 uM doxorubicin,12.7% (inactive)
same,viability,[6]; [9],96.4%
same,viability,[6]; [10],109%
same,inhibition,[7],-0.4% (inactive)
same,inhibition,[8],-2.42% (inactive)
O=C(C1CCN(S(=O)(=O)c2cccnc2)CC1)N1CCN(c2ccc(Cl)cc2)CC1,viability,[1],84%
same,Her2 level,[2],81% (inactive)
same,viability,[3],84% (inactive)
same,viability,[4],70.2% (inactive)
same,viability,[5],89.7% (inactive)
same,differential viability (reversal),[6]; H69AR cells + 2 uM doxorubicin,18.8% (inactive)
same,viability,[6]; [9],70.9%
same,viability,[6]; [10],89.7%
same,inhibition,[7],-2.11% (inactive)
same,inhibition,[8],-4.44% (inactive)
CCOC(=O)C1CCN(C(=O)CSc2cc(=O)n(CC)c3ccccc23)CC1,viability,[1],85%
same,Her2 level,[2],99.5% (inactive)
same,viability,[3],85% (inactive)
same,viability,[4],84% (inactive)
same,viability,[5],92.4% (inactive)
same,differential viability (reversal),[6]; H69AR cells + 2 uM doxorubicin,10.4% (inactive)
same,viability,[6]; [9],82%
same,viability,[6]; [10],92.4%
same,inhibition,[7],-0.39% (inactive)
same,inhibition,[8],-5.09% (inactive)
OC1C[N+]2(CCCCC2)C1,viability,[1],98%
same,Her2 level,[2],82% (inactive)
same,viability,[3],98% (inactive)
same,viability,[4],99.6% (inactive)
same,viability,[5],109% (inactive)
same,differential viability (reversal),[6]; H69AR cells + 2 uM doxorubicin,13% (inactive)
same,viability,[6]; [9],95.6%
same,viability,[6]; [10],109%
same,inhibition,[7],-4.8% (inactive)
same,inhibition,[8],-3.23% (inactive)
CCC1(CC)NC(=O)NC1=O,viability,[1],110%
same,Her2 level,[2],90% (inactive)
same,viability,[3],110% (inactive)
same,viability,[4],85% (inactive)
same,viability,[5],105% (inactive)
same,differential viability (reversal),[6]; H69AR cells + 2 uM doxorubicin,14.9% (inactive)
same,viability,[6]; [9],90.1%
same,viability,[6]; [10],105%
same,inhibition,[7],-4.74% (inactive)
same,inhibition,[8],3.11% (inactive)
COc1ccc(-n2c(COc3ccccc3)nnc2SCc2ccc(C#N)cc2)cc1,viability,[1],88%
same,Her2 level,[2],93% (inactive)
same,viability,[3],88% (inactive)
same,viability,[4],81% (inactive)
same,viability,[5],76.4% (inactive)
same,differential viability (reversal),[6]; H69AR cells + 2 uM doxorubicin,22.4% (inactive)
same,viability,[6]; [9],54.1%
same,viability,[6]; [10],76.4%
same,inhibition,[7],0% (inactive)
same,inhibition,[8],-7.82% (inactive)
CCC1Oc2ccc(C)cc2N(CC(=O)N(Cc2cccnc2)Cc2ccc(C)o2)C1=O (stereo not given),viability,[1],93%
same,Her2 level,[2],84% (inactive)
same,viability,[3],93% (inactive)
same,viability,[4],83.7% (inactive)
same,viability,[5],74.8% (inactive)
same,differential viability (reversal),[6]; H69AR cells + 2 uM doxorubicin,41.1% (inactive)
same,viability,[6]; [9],33.7%
same,viability,[6]; [10],74.8%
same,inhibition,[7],-6.27% (inactive)
same,inhibition,[8],6.56% (inactive)
CCN(Cc1cc2cc(OC)ccc2[nH]c1=O)C(=O)Cc1ccc(OC)cc1,viability,[1],91%
same,Her2 level,[2],87.5% (inactive)
same,viability,[3],91% (inactive)
same,viability,[4],96.5% (inactive)
same,viability,[5],88.2% (inactive)
same,differential viability (reversal),[6]; H69AR cells + 2 uM doxorubicin,6.29% (inactive)
same,viability,[6]; [9],81.9%
same,viability,[6]; [10],88.2%
same,inhibition,[7],-0.66% (inactive)
same,inhibition,[8],-3.44% (inactive)
CN(Cc1ccccc1)C(=O)CNC(=O)Cn1cnc2ccccc2c1=O,viability,[1],100%
same,Her2 level,[2],83% (inactive)
same,viability,[3],100% (inactive)
same,viability,[4],91.9% (inactive)
same,viability,[5],100% (inactive)
same,differential viability (reversal),[6]; H69AR cells + 2 uM doxorubicin,9.23% (inactive)
same,viability,[6]; [9],90.8%
same,viability,[6]; [10],100%
same,inhibition,[7],-3.11% (inactive)
same,inhibition,[8],-5.71% (inactive)
